In ChEMBL document CHEMBL4334452, “Monosaccharide Analogues of Anticancer Peptide R-Lycosin-I: Role of Monosaccharide Conjugation in Complexation and the Potential of Lung Cancer Targeting and Therapy” (J Med Chem, 2019):
The source made the active and inactive calls. The rule behind the calls is not given here. *1 amine or outer side, *2 acyl side, *3 side chain or, on linkers, in order; H or OH if unused. Where a SMILES comes first, the peptide text is derived from it. The star is where a group is joined. NH(CH2)3O(βDGlc) = OC[C@H]1O[C@@H](OCCCN*)[C@H](O)[C@@H](O)[C@@H]1O; Glutaryl = O=C(CCCC(=O)[*:2])[*:1]

Legend:
[1] = molecular target: T1, Solute carrier family 2, facilitated glucose transporter member 1 (Homo sapiens) (UniProt P11166); assay: Binding affinity to GLUT1 in human A549 cells assessed as cytotoxicity by measuring reduction in cell viability at 12.5 uM measured after 2 hrs in absence of GLUT1 inhibitor STF-31 by CCK8 assay; format: cell-based
T1 sequence (whole entry): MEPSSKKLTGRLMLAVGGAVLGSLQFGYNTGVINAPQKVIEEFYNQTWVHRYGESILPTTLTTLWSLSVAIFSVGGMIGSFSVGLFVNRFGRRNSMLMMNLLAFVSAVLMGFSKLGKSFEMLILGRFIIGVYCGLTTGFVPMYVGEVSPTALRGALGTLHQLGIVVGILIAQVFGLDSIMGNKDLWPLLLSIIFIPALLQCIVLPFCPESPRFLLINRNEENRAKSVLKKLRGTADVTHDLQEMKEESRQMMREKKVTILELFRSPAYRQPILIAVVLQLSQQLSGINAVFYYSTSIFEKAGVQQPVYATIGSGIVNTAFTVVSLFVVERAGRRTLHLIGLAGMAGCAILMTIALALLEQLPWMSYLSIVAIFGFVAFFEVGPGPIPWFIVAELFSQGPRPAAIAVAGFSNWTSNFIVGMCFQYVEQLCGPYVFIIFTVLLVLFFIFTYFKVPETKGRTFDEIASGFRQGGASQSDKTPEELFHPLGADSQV
Outline: (§1)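 A549 cells at 2×10^3/well, grown overnight, then preincubated 4 h in F12K/10% FBS with or without STF-31 (1 µM final). […] Incubated a further 2 h at 37 °C; viability by CCK-8.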

[2] = molecular target: T1, Solute carrier family 2, facilitated glucose transporter member 1 (Homo sapiens); assay: Binding affinity to GLUT1 in human A549 cells assessed as cytotoxicity by measuring reduction in cell viability at 40 umol/L measured up to 24 hrs in presence of 10% serum by CCK8 assay; format: cell-based
[3] = molecular target: T1, Solute carrier family 2, facilitated glucose transporter member 1 (Homo sapiens); assay: Binding affinity to GLUT1 in human A549 cells assessed as cytotoxicity by measuring reduction in cell viability at 12.5 uM measured after 2 hrs in presence of GLUT1 inhibitor STF-31 by CCK8 assay; format: cell-based; outline: as §1
[4] = molecular target: T1, Solute carrier family 2, facilitated glucose transporter member 1 (Homo sapiens); assay: Binding affinity to GLUT1 in human A549 cells assessed as cytotoxicity by measuring reduction in cell viability at 40 umol/L measured up to 48 hrs in presence of 10% serum by CCK8 assay relative to control; format: cell-based
[5] = Drug uptake in tumor of Balb/c nu/nu mouse xenografted with human A549 cells expressing luciferase gene at 9 mg/kg, ip measured after 6 hrs by fluorescence assay; format: ADME, organism-based, Neoplasm; details: in vivo
A549 [6] = assay: Inhibition of colony formation in human A549 cells at 4 uM supplemented with fresh medium containing compounds every 7 days for 15 days by crystal violet staining based assay; format: functional, cell-based
Outline: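 Cells seeded at 300 per plate in 6-well plates; after 36 h exposed to 4 μM peptide, re-added after 7 days. Incubated 15 days total at 37°C, 5% CO2, then colonies stained with 2% crystal violet and quantified; n=3.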

[7] = molecular target: T1, Solute carrier family 2, facilitated glucose transporter member 1 (Homo sapiens); assay: Binding affinity to GLUT1 in human A549 cells assessed as cytotoxicity by measuring cell viability at 12.5 uM measured after 2 hrs in absence of GLUT1 inhibitor STF-31 by CCK8 assay relative to control; format: cell-based; outline: as §1
[8] = Drug uptake in GLUT1 knockout out human A549 cells at 12.5 uM measured after 2 hrs using FITC-labelled compound by fluorescence assay; format: ADME, cell-based; details: a549, 2 h
Outline: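 FITC-labelled peptide at 12.5 µM for 2 h, given to A549 cells and to A549 GLUT1-RNAi knockdown cells. Total and fluorescent cells counted by automated cell counter; n=3.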

[9] = Toxicity in Balb/c nu/nu mouse xenografted with human A549 cells expressing luciferase gene assessed as effect on kidney at 9 mg/kg, ip administered every 2 days for seven times measured on day 14 by H and E staining based assay; format: organism-based; details: in vivo, 48 h
Outline: (§2)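 Male BALB/c nu/nu mice bearing subcutaneous A549-luciferase xenografts received 9 mg/kg peptide i.p. (200 µL) every other day for seven doses, with a PBS control group of five. Heart, liver and kidney were fixed in 10% paraformaldehyde, sectioned and stained with H&E for histology.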

[10] = molecular target: T1, Solute carrier family 2, facilitated glucose transporter member 1 (Homo sapiens); assay: Binding affinity to GLUT1 in human A549 cells assessed as cytotoxicity by measuring cell viability at 12.5 uM measured after 2 hrs in presence of GLUT1 inhibitor STF-31 by CCK8 assay relative to control; format: cell-based; outline: as §1
A549 [11] = assay: Cytotoxicity against GLUT1 knockout out human A549 cells assessed as reduction in cell viability measured after 24 hrs by CCK8 assay; format: functional, cell-based; details: A549, 24 h
Outline: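 A549 cells with GLUT1 knocked down by RNAi oligos, about 50% knockdown versus control oligos. Cells treated with a concentration series, read by 24-h serum-free CCK-8 viability, and an IC50 derived from the dose-response curve.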

[12] = Drug uptake in tumor of Balb/c nu/nu mouse xenografted with human A549 cells expressing luciferase gene at 3 mg/kg administered intratumorally measured after 6 hrs by fluorescence assay; format: ADME, organism-based, Neoplasm; details: in vivo, other
A549 [13] = assay: Antitumor activity against human A549 cells expressing luciferase gene xenografted in Balb/c nu/nu mouse assessed as reduction in tumor volume at 9 mg/kg, ip administered every 2 days for seven times measured on day 14 by bioluminescent imaging analysis; format: functional, organism-based
Outline: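 Male BALB/c nu/nu mice, 4-6 weeks old, carrying subcutaneous A549-luciferase xenografts in the right back. Dosing started when tumors reached 100-200 mm³ (day 0), five per group. Peptide was given at 9 mg/kg i.p. in 200 µL every other day for 7 doses; PBS served as control. Bioluminescent imaging on day 14; tumor size and body weight tracked. Tumors fixed in paraformaldehyde, paraffin-sectioned, TUNEL-stained.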

[14] = Toxicity in Balb/c nu/nu mouse xenografted with human A549 cells expressing luciferase gene assessed as effect on heart at 9 mg/kg, ip administered every 2 days for seven times measured on day 14 by H and E staining based assay; format: organism-based; details: in vivo, 48 h; outline: as §2
HEK-293T = assay: Cytotoxicity against HEK293T cells at 12.5 uM measured after 2 hrs by LDH release assay; format: cell-based; details: human

Structure (SMILES)	Activity [1]	Activity [2]	Activity [3]	Activity [4] [%]	Drug uptake [5]	inhibition (A549 [6])	Activity [7] [%]	Drug uptake [8]	Activity [9]	Activity [10] [%]	IC50 (A549 [11]) [µM]	Drug uptake [12]	Activity (A549 [13])	Activity [14]	Activity (HEK-293T)
CC[C@H](C)[C@H](NC(=O)[C@H](Cc1ccccc1)NC(=O)[C@H](CCCNC(=N)N)NC(=O)[C@H](C)NC(=O)[C@@H](NC(=O)[C@H](CO)NC(=O)[C@H](CCCNC(=N)N)NC(=O)[C@H](CCSC)NC(=O)[C@H](C)NC(=O)[C@H](CCCNC(=N)N)NC(=O)[C@H](Cc1ccccc1)NC(=O)[C@H](Cc1c[nH]c2ccccc12)NC(=O)CNC(=O)[C@@H](N)CCCNC(=N)N)[C@@H](C)CC)C(=O)N[C@@H](C)C(=O)N[C@@H](CCCNC(=N)N)C(=O)N[C@@H](CCC(=O)O)C(=O)N[C@@H](CCCNC(=N)N)C(=O)N[C@@H](CC(C)C)C(=O)N[C@@H](CCCNC(=N)N)C(=O)N[C@@H](CCC(=O)O)C(=O)N[C@@H](Cc1cnc[nH]1)C(=O)N[C@@H](CC(C)C)C(=O)O (H-RGWFRAMRSIARFIARERLREHL-OH)	Active	inactive	Active												
CC[C@H](C)[C@H](NC(=O)[C@H](Cc1ccccc1)NC(=O)[C@H](CCCNC(=N)N)NC(=O)[C@H](C)NC(=O)[C@@H](NC(=O)[C@H](CO)NC(=O)[C@H](CCCNC(=N)N)NC(=O)[C@H](CCSC)NC(=O)[C@H](C)NC(=O)[C@H](CCCNC(=N)N)NC(=O)[C@H](Cc1ccccc1)NC(=O)[C@H](Cc1c[nH]c2ccccc12)NC(=O)CNC(=O)[C@H](CCCNC(=N)N)NC(=O)CCCC(=O)NCCCO[C@@H]1O[C@H](CO)[C@@H](O)[C@H](O)[C@H]1O)[C@@H](C)CC)C(=O)N[C@@H](C)C(=O)N[C@@H](CCCNC(=N)N)C(=O)N[C@@H](CCC(=O)O)C(=O)N[C@@H](CCCNC(=N)N)C(=O)N[C@@H](CC(C)C)C(=O)N[C@@H](CCCNC(=N)N)C(=O)N[C@@H](CCC(=O)O)C(=O)N[C@@H](Cc1cnc[nH]1)C(=O)N[C@@H](CC(C)C)C(=O)O ({NH(CH2)3O(βDGlc)-Glutaryl}-RGWFRAMRSIARFIARERLREHL-OH)				80	Active	Active	54	Not Active	Non-Toxic	40	13.4	Active	Active	Non-Toxic	Non-Toxic
